Calls of active or inactive are those of the source. The rule behind the calls is not given here.
Experiments:
[1] = Clearance in C57Bl/6 mouse at 2 mg/kg, iv and 9 mg/kg, po; assay type: ADME, organism-based; settings: in vivo
In short: (§1)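 Male C57Bl/6 mice, 8 weeks old, 24−29 g. Dosing was by oral gavage at 9 mg/kg as an aqueous microsuspension in gelatin/NaCl (7.5%/0.62%), or by iv bolus at 2 mg/kg in aqueous NaCl/30% 1-methyl-2-pyrrolidone. Terminal blood (n = 2 per time point) was collected into EDTA tubes and spun at 4 °C to obtain plasma. Plasma levels were measured by LC−MS/MS after acetonitrile precipitation. Values are the mean of two experiments.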

[2] = system: Mus musculus; assay: Dose normalized AUC in C57Bl/6 mouse at 9 mg/kg, po; assay type: ADME, organism-based; set-up: dose 9 mg/kg, route oral; settings: in vivo; in short: as §1
[3] = Volume of distribution at steady state in C57Bl/6 mouse at 2 mg/kg, iv and 9 mg/kg, po; assay type: ADME, organism-based; settings: in vivo, read-out: Vdss; in short: as §1
[4] = Metabolic stability in NMRI mouse plasma assessed as compound remaining at 1000 ng/mL after 4 hrs; assay type: ADME, cell-free; settings: read-out: Stability
In short: (§2)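 Heparinized pooled NMRI mouse plasma was spiked with compound at 1000 ng/mL and incubated at 37 °C in an orbital shaker. Aliquots (n = 3 per time point) were taken at 2 min, 1 h and 4 h and analysed by LC−MS/MS.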

[5] = biological target: Cathepsin S (Homo sapiens, UniProt P25774); assay: Inhibition of human cathepsin-S using Z-Val-Val-Arg-AMC as substrate up to 20 mins by fluorescence assay
Cathepsin S (Homo sapiens, UniProt P25774), sequence (P25774 whole entry): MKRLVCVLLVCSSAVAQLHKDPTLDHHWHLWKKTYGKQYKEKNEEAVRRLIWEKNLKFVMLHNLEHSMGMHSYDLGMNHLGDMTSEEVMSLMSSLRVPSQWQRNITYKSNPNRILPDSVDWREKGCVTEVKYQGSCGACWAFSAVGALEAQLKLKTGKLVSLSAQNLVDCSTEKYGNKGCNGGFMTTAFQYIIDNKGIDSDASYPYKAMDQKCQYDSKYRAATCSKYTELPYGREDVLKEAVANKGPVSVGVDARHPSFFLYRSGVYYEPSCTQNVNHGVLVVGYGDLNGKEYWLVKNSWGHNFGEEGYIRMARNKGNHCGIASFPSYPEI
In short: (§3)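 Fluorogenic quenched-peptide cleavage assay. Enzymes at 1 nM in 100 mM potassium phosphate pH 6.5, 5 mM EDTA-Na, 0.001% Triton X-100 and 5 mM DTT. Enzyme was added to the compound dilutions, then 20 μM substrate started the reaction: Z-Val-Val-Arg-AMC, or Z-Leu-Arg-AMC for CatK. Fluorescence (ex 360/em 465 nm) was read over 20 min. IC50 is the mean of ≥2 independent experiments.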

[6] = system: Plasma; assay: Metabolic stability in human plasma assessed as compound remaining at 1000 ng/mL after 5 hrs; assay type: ADME, cell-free
[7] = biological target: Cathepsin B (Homo sapiens, UniProt P07858); assay: Inhibition of human cathepsin-B using Z-Val-Val-Arg-AMC as substrate up to 20 mins by fluorescence assay; in short: as §3
[8] = Oral bioavailability in C57Bl/6 mouse at 9 mg/kg; assay type: ADME, organism-based; settings: in vivo; in short: as §1
[9] = system: A20; assay: Inhibition of ovalbumin-induced antigen presentation in mouse A20 cells treated 1 hr before ovalbumin addition incubated for 16 hrs followed by co-cultured with DO10.10 T-cell hybridoma cells for 24 hrs assessed as IL-2 production by luminex single-bead analysis; assay type: functional, cell-based
In short: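 A20 cells were seeded at 3 × 10⁵/mL and preincubated with compound for 1 h. Ovalbumin was then added (5 mg/mL final) for 16 h. Cells were washed three times with PBS, then DO10.10 T-cell hybridoma cells (2 × 10⁵/mL) were added. After 24 h, IL-2 was quantified by Luminex single-bead assay using two anti-IL-2 antibodies. IC50 is the mean of ≥2 independent experiments.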

[10] = Half life in C57Bl/6 mouse at 9 mg/kg, po; assay type: ADME, organism-based; set-up: dose 9 mg/kg, route oral; settings: in vivo; in short: as §1
[11] = system: Mus musculus; assay: Reduction of ovalbumin-induced IL-2 production in DO10.11 transgenic BALB/c mouse at 50 mg/kg, po administered 30 mins before ovalbumin challenge measured after 4 hrs by luminex single-bead analysis; assay type: functional, organism-based; set-up: dose 50 mg/kg
In short: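 DO10.11 BALB/c mice carrying a transgenic ovalbumin-peptide TCR were dosed orally with compound, then challenged iv with 1.0 mg low-endotoxin ovalbumin. Plasma IL-2 was measured at 4 h by Luminex bead assay using two anti-IL-2 antibodies. Groups had n = 8, and reduction was expressed versus the ovalbumin challenge group (ANOVA with Dunnett test).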

[12] = Plasma concentration in DO10.11 transgenic BALB/c mouse at 50 mg/kg, po administered 30 mins before ovalbumin challenge measured after 4 hrs; assay type: ADME, organism-based; set-up: dose 50 mg/kg, route oral
[13] = biological target: T1, Cathepsin K (Homo sapiens, UniProt P43235); assay: Inhibition of human cathepsin-K using Z-Leu-Arg-AMC as substrate up to 20 mins by fluorescence assay; in short: as §3
T1 sequence (P43235 whole entry): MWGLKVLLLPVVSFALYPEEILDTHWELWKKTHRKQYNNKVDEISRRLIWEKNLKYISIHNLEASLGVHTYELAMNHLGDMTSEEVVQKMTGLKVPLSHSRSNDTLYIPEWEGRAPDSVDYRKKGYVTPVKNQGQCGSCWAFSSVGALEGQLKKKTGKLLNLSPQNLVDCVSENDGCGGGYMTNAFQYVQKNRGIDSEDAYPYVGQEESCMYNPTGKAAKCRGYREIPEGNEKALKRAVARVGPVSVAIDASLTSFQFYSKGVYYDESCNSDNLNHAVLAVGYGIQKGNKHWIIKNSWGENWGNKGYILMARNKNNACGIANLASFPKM

[14] = biological target: Procathepsin L (Homo sapiens, UniProt P07711); assay: Inhibition of human cathepsin-L using Z-Val-Val-Arg-AMC as substrate up to 20 mins by fluorescence assay; in short: as §3
Procathepsin L, sequence (P07711 whole entry): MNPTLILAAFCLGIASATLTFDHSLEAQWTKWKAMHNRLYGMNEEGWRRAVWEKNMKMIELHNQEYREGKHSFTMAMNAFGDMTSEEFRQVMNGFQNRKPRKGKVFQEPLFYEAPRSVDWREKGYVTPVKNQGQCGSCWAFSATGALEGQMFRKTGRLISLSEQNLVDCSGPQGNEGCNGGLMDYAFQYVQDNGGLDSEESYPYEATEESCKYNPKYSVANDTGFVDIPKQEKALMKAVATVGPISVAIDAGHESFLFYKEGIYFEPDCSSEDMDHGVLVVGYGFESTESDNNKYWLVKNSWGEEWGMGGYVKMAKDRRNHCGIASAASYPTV

[15] = Half life in C57Bl/6 mouse at 2 mg/kg, iv; assay type: ADME, organism-based; set-up: dose 2 mg/kg, route intravenous; settings: in vivo; in short: as §1
[16] = system: Mus musculus; assay: Dose normalized AUC in C57Bl/6 mouse at 2 mg/kg, iv; assay type: ADME, organism-based; set-up: dose 2 mg/kg, route intravenous; settings: in vivo; in short: as §1
[17] = biological target: Cathepsin S (Mus musculus, UniProt O70370); assay: Inhibition of mouse cathepsin-S using Z-Val-Val-Arg-AMC as substrate up to 20 mins by fluorescence assay; in short: as §3
Cathepsin S (Mus musculus, UniProt O70370), sequence (O70370 whole entry): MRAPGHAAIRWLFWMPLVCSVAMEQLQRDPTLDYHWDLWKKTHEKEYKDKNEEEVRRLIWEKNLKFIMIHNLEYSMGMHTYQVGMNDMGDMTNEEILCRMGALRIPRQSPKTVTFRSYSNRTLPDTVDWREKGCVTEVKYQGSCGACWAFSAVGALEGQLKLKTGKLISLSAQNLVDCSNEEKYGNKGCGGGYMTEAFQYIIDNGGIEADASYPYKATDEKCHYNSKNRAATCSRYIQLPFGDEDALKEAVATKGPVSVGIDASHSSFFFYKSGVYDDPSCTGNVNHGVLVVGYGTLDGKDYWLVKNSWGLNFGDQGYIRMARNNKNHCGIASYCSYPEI

[18] = Drug degradation in NMRI mouse plasma at 1000 ng/mL after 4 hrs; assay type: ADME, cell-free; settings: read-out: Drug degradation; in short: as §2

| clearance [1] | AUC/dose [2] | Vd [3] | remaining at 4 h, 1000 ng/mL [4] | IC50 [5] | Stability [6] | IC50 [7] | bioavailability [8] | IC50 [9] | half-life [10] | concentration at 4 h [12] | IC50 [13] | IC50 [14] | half-life [15] | AUC/dose [16] | IC50 [17] | metabolised at 4 h, 1000 ng/mL [18] | SMILES | Activity [11] |
| --- | --- | --- | --- | --- | --- | --- | --- | --- | --- | --- | --- | --- | --- | --- | --- | --- | --- | --- |
| 1.6 mL/min/kg | 7200 ng·h/mL | 0.13 L/kg | 51% | 2 nM | Stable | > 25000 nM | 69% | 58 nM | 0.9 h | 2050 ng/mL | > 25000 nM | > 25000 nM | 1.1 h | 10400 ng·h/mL | 6 nM |  | N#CC1(NC(=O)[C@@H]2C[C@@H](S(=O)(=O)c3ccccc3C(F)(F)F)CN2)CC1 | inactive |
|  |  |  |  | 0.8 nM |  | 35200 nM |  | 15 nM |  |  | > 25000 nM | 6800 nM |  |  | 1 nM | > 90% | N#CC1(NC(=O)[C@@H]2C[C@@H](S(=O)(=O)c3ccccc3Cl)CN2C(=O)c2ccccc2)CC1 |  |

— ChEMBL document CHEMBL3091448, “Identification of potent and selective cathepsin S inhibitors containing different central cyclic scaffolds” (J Med Chem, 2013)
